GASC-1 inh – inhibitors of human GASC-1 (JMJD2C) demethylase | GST-JMJD2C(1-420) H3K9me3 demethylation, DELFIA europium | inhibition, % at 2.35 µM | 330,000 compounds, 0.069% hits | AID 2099;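 active = more than half of a compound's replicate wells show inhibition beyond 50%, single wells judged on their own value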;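 note: signal counts dimethyl H3K9 product captured on neutravidin plate; 0% = median of DMSO wells and 100% = 0.3 times that DMSO median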
GC-B act – GC-B (human) receptor activation; 370,000 compounds, 0.11% hits; P20594; HEK293-GC-B cells, CNP EC30, cGMP TR-FRET; 0% at EC30 CNP, 100% saturating CNP; activation, % at 10 µM;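 active = activation at 10 µM reaching about 35% in either raw or pattern-adjusted values, limit read from the data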
Lipid droplet – modulators of hepatic lipid droplet formation. AML12 mouse hepatocytes, oleate lipid droplets, BODIPY imaging. inhibition, % at 6.5 µM. 240,000 compounds, 0.4% hits. AID 1656;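 active = lipid droplet intensity inhibited by at least 50%, with more than 500 cells counted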
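Assay system: AML12 mouse liver cells | Compound dosing: One dose, 6.5 µM compound | Read-out basis: Droplet intensity reduction, % inhibition | Measured by: Fluorescence imaging, 20x objective, two fields per well | Schedule: Overnight treatment with compound plus oleate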
NR3A LBD binder – NR3A (human) ligand-binding domain modulation; NR3A LBD differential scanning fluorimetry, Tm shift; 0% = protein alone, 100% = glycine-bound protein; Tm shift relative to glycine control, % at 25 µM; 340,000 compounds, 2.5% hits;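 active = melting temperature shift of at least 10% of the positive control shift, at one fixed dose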
NPR1 activator – GC-A (human) enzyme activation | 370,000 compounds, 0.14% hits | activation, % at 10 µM | AID 1671463 | HEK293 GC-A cells, cGMP TR-FRET, EC30 ANP; 0% at EC30 ANP, 100% saturating ANP | P16066; in the data active = activation above about 40%
aDG glyco act – alpha-DG glycosylation activation; Pro5-aDG cells, alpha-DG glycosylation AlphaScreen (IIH6); 0% Pro5, 100% B10-LARGE cell signal; AID 624168; 360,000 compounds, 0.22% hits; activation, % at 10 µM;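 active = activation of at least 8% versus controls, or a plate z-score of at least 8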;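 note: Pro5 are CHO cells carrying HIG-tagged alpha-DG that lacks glycosylation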
Lipid drop inh – hepatic lipid droplet formation inhibition, confirmed | shares compounds with Lipid droplet | AML12 mouse hepatocytes, BODIPY lipid droplet imaging; droplets induced with 100 µM oleic acid | inhibition, % at 5.2 µM | 870 compounds, 65% hits | AID 463183;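 active = inhibition of lipid droplet metric at least 50%, with more than 300 cells in each of four replicates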;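 note: plate controls were DMSO with oleic acid for no effect and 5 µM Triacsin-C for full effect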
AML12 cytotox – toxic to AML12 mouse hepatocytes in counter-screen; DAPI nuclear morphology cytotoxicity imaging; hits give high values; cells fed 100 µM oleate overnight; z-score at 5 µM; AID 463200; shares compounds with Lipid droplet; 870 compounds, 3% hits; in the data active = z-score above about 6.3;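 note: compound exposure lasted overnight at 37 °C before fixation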
AML12 tox conf – confirmation of cytotoxicity in AML12 mouse hepatocytes | shares compounds with Lipid droplet | AML12 mouse hepatocyte viability, ATP luminescence; cells loaded with 100 µM oleic acid | cytotoxicity, % at 50 µM | 530 tested, under 10 active | AID 463219;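 active = cytotoxicity above 50% in each of four replicates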;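 note: compound exposure lasted overnight at 37 °C before the ATP read; 0% = DMSO-treated cells and 100% = wells with no cells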
* = called active by the depositor; nt = no result given. A selection: hits, their analogues and other compounds. The true share with any hit is near 3%.

SMILES | GASC-1 inh | GC-B act | Lipid droplet | NR3A LBD binder | NPR1 activator | aDG glyco act | Lipid drop inh | AML12 cytotox | others
CCCCCCn1c(SCC(=O)Nc2cc(C)on2)nc2ccccc2c1=O | -21 | -1 | 68* | -2 | 8 | 0 | 97* | 0.23 | AML12 tox conf=22
COC(=O)c1ccc(-c2noc(CN(C)CC3CCCCO3)n2)cc1 (stereo unspecified) | -5 | 1 | 50* | -1 | 4 | 0 | 8 | 0.057
COc1ccc(Cl)cc1NC(=O)CN(C)S(=O)(=O)c1cccs1 | 15 | 7 | -3 | 3 | 0 | 0 | nt | nt
COC(=O)C1=C(C)N=c2s/c(=C3\C(=O)Nc4ccccc43)c(=O)n2C1c1ccccc1 (stereo unspecified) | -13 | nt | 60* | nt | nt | nt | 56* | -0.52 | AML12 tox conf=69*
CCN(CC)CCNC(=O)CCN1N=C(c2ccccc2)CCC1=O | 2 | 3 | -9 | -1 | -7 | 0 | nt | nt
CCOC(=O)C1=C(C)n2c(s/c(=C3\C(=O)Nc4ccccc43)c2=O)=NC1c1ccc(OC)cc1 (stereo unspecified) | 28 | 6 | 80* | -3 | -2 | 0 | 24 | -0.28
CCn1cc(C2Nc3ccccc3C(=O)N2O)c(C)n1 (stereo unspecified) | -5 | 2 | 18 | 2 | -3 | 0 | nt | nt
COc1cc2ncnc(NCc3ccccc3Cl)c2cc1OC | 8 | 2 | 52* | -1 | 21 | 1 | 65* | 17*
CCOc1ccc(CN(C)C(=O)NNC(=O)c2ccc(C)cc2)cc1OC | 12 | 2 | 88* | -2 | -3 | 0 | 80* | -1.5 | AML12 tox conf=8
COC(=O)c1c(N2C(=O)[C@H]3[C@@H](C2=O)[C@]2(C(=O)Nc4c(C)cc(C)cc42)N2CCC[C@@H]32)sc(C)c1C | 8 | -5 | 68* | -4 | -11 | 0 | 32 | 0.064
C=CCN1[C@H](Cc2ccccc2)COc2cccc(N3CCCC3)c2S1(=O)=O | nt | -2 | nt | nt | 8 | nt | nt | nt
CCOC(=O)[C@@H](NC(=O)/C=C/[C@H]1O[C@@H](n2cc(C)c(=O)[nH]c2=O)C[C@@H]1O)C(C)C | nt | 2 | nt | nt | 1 | 0 | nt | nt
COc1ccc2c(c1)-c1c(ssc1=S)C(C)(C)N2S(=O)(=O)c1ccc(C)cc1 | 1 | -2 | 51* | -1 | -18 | -1 | 61 | 1.3
COc1cccc(CN2CCC(Oc3ccc(C(=O)N4CCCCC4)cc3)CC2)c1O | -6 | -4 | 6 | 2 | 2 | 0 | nt | nt
OC(COc1ccc2cc(Br)ccc2c1)Cn1ccnc1 (stereo unspecified) | -9 | -7 | 53* | -2 | 1 | 1 | 27 | -0.39
CCOC(=O)c1ccc(NC(=O)COc2ccc(S(=O)(=O)NC(C)(C)C)cc2)cc1 | -2 | -2 | 96* | -26 | -5 | 1 | 107* | -0.023 | AML12 tox conf=3
COc1ccccc1N1CCN(C(=O)Cn2ncc3c([nH]c4ccccc43)c2=O)CC1 | 6 | 2 | 52* | 0 | 2 | 0 | 71* | -1.5 | AML12 tox conf=8
Cc1ccc(-n2nc3c(=O)n(CC(=O)NCCCc4ccccc4)nc(C)c3c2C)cc1 | -5 | 1 | 65* | 0 | 0 | 0 | 81* | -0.42 | AML12 tox conf=27
CC(C)n1c(SCC(=O)NCc2ccco2)nnc1C1CC1 | 22 | 3 | -13 | -1 | 0 | 0 | nt | nt
COCCCn1c(SCC(=O)Nc2ccc(NC(=O)c3ccco3)c(OC)c2)nc2ccccc2c1=O | 9 | 3 | 104* | -4 | 1 | 0 | 104* | -0.47 | AML12 tox conf=7
COc1cccc(/C=N\N2CCN(c3ccc(C)cc3)CC2)c1O | nt | 5 | nt | nt | 0 | nt | nt | nt
Cc1nc(Nc2ccc(O)cc2)c2c3c(sc2n1)CCCC3 | -2 | -2 | 60* | -1 | -8 | 0 | 75* | -0.14
COc1ccc(CN(C)C(=O)CNC(=O)Cc2cccc3ccccc23)c(OC)c1OC | -3 | 4 | 53* | -1 | 6 | 0 | 82* | -0.31 | AML12 tox conf=16
CCOC(=O)c1ccc(NC(=O)CN(Cc2ccc(Cl)cc2)S(C)(=O)=O)cc1 | 2 | -4 | 50* | -5 | -8 | 0 | 76* | -0.59 | AML12 tox conf=2
CCN(Cc1nc2cc(Cl)ccc2c(=O)[nH]1)C(=O)COc1ccccc1Cc1ccccc1 | nt | -4 | nt | 2 | -10 | 0 | nt | nt
SMILES | GASC-1 inh | GC-B act | Lipid droplet | NR3A LBD binder | NPR1 activator | aDG glyco act | Lipid drop inh | AML12 cytotox | others
COc1cccc(NC(=O)COC(=O)c2ccccc2C(=O)N(C)c2ccccc2)c1 | -7 | 2 | nt | 0 | -1 | 0 | nt | nt
CCOc1ccc(C(=O)OCC(=O)Nc2cc(C)on2)cc1OCC | 3 | 2 | 80* | 2 | -2 | 0 | 106* | -0.18 | AML12 tox conf=11
O[C@@H]1[C@@H](O)[C@H](n2c3ccc(Cl)cc3c3ccc4c5cc(Cl)ccc5[nH]c4c32)OC[C@H]1O | nt | -7 | nt | nt | -3 | nt | nt | nt
C[C@H]1[C@H](N)CC[C@@]23CCCN2C(=O)CCC[C@@H]13 | nt | 3 | nt | nt | -2 | nt | nt | nt
Fc1ccc(-c2nc3ccc(Br)cn3c2Cc2ccccc2C(F)(F)F)cc1 | nt | -5 | nt | nt | 1 | 5 | nt | nt
Cn1c(Cc2cccs2)nnc1SCC(=O)Nc1ccc2cn[nH]c2c1 | nt | 0 | nt | nt | -4 | nt | nt | nt
COCC(=O)N(CCc1ccc(OC)cc1)Cc1nc2ccccc2c(=O)[nH]1 | -8 | -1 | 2 | 1 | -3 | 0 | nt | nt
O=C(Nc1ccc(NC(=O)c2cc3ccccc3o2)cc1)c1ccco1 | 9 | 0 | 70* | 26* | 2 | 0 | 65* | -0.081 | AML12 tox conf=11
O=C(N/N=C/c1cccc(C(F)(F)F)c1)c1ccc(O)cc1 | -11 | -5 | 5 | 7 | -1 | 1 | nt | nt
O=C(CCc1c[nH]c2ccccc12)Nc1ccc(Oc2cccnc2)cc1 | nt | -8 | nt | nt | -4 | nt | nt | nt
CCOC(=O)C(NC(=O)c1ccccc1)(OCc1ccccc1)C(F)(F)F (stereo unspecified) | -7 | -4 | 54* | -1 | -2 | 0 | 66* | -0.86 | AML12 tox conf=15
CN(CCCCOc1ccc(F)cc1)Cc1ccccc1 | 2 | 0 | 4 | -1 | -7 | 0 | nt | nt
